Rows were chosen to be rich in hits. Some 4.6% of all compounds tested hit in one or more screens of this group.
OX1R antag-1: human HCRTR1 antagonism; O43613; 330,000 tested, 0.43% active; CHO/OX1R cells, Fluo-8 calcium fluorescence, orexin A; inhibition, % at 5 µM;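 active = inhibition above its plate's threshold, mean inhibition of all tested compounds on the plate plus 3 SD, cut at about 37% in these data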;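 note: 0% = orexin A challenge wells and 100% = SB-334867-A antagonist wells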
GPR7 antagonist: blocks human GPR7 receptor signaling | P48145 | GPR7-expressing cells, fluorescence antagonist assay | inhibition, % at 4.4 µM | 290,000 tested, 1.1% active; in the data active = inhibition above about 16%, passing the limit was not always enough;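 note: cells stimulated with the agonist NPW; 0% = agonist with vehicle and 100% = vehicle without agonist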
Target sequence (P48145 whole entry, looked up): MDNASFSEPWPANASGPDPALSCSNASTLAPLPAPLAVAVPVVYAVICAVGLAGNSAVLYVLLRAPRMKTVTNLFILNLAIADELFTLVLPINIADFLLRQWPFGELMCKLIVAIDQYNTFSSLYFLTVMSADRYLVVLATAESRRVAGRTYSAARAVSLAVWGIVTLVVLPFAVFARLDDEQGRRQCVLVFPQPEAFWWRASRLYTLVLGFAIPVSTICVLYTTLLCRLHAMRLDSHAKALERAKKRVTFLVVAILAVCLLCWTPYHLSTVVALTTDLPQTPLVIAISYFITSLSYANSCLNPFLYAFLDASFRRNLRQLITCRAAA
CHO parental Ca: counter-screen: ATP calcium response change in parental CHO cells; inhibition, % at 5.6 µM; AID 463079; parental CHO-K1, ATP-induced calcium, Fluo-8 fluorescence; 330,000 tested, 0.63% active;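 active = inhibition above that plate's mean sample inhibition plus 3 SD, cut at about 26% in these data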;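 note: 0% = ATP-challenged DMSO wells and 100% = DMSO wells without ATP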
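Material: parental CHO cells / Compound: single nominal dose of 5.6 µM per compound / Signal: Fluo-8 fluorescence / Replicates: singlicate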
TAAR1 agonist: human TAAR1 agonism; CHO RD-HGA16 TAAR1, Fluo-8 calcium fluorescence; vehicle wells 0%, saturating PEA agonist 100%; activation, % at 3 µM; 360,000 tested, 0.99% active; AID 624467;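 active = activation above the mean activation of all test compounds in the run plus 3 SD, cut at about 38% in these data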
Target sequence (Q96RJ0 whole entry, looked up): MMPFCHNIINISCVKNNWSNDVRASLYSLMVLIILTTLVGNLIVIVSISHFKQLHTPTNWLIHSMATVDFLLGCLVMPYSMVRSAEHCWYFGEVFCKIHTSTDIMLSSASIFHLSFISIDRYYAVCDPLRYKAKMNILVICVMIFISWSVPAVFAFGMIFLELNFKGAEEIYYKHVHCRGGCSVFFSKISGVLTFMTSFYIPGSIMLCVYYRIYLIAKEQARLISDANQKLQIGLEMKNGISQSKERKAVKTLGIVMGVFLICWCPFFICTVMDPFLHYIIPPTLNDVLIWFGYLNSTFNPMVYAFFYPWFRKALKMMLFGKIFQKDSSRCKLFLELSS
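Repeats: no replicates (n 1) | Material: CHO-derived RD-HGA16 cells with stable Gα16 and human TAAR1 | Technique: Kinetic Fluo-8 calcium fluorescence | Schedule: 17-24 h seeding, 75 min 37 °C dye, 30 min RT | Evaluation: % activation from peak over basal fluorescence ratio, DMSO-to-PEA scaled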
OX1R antag-2: OX1R (human) antagonism; AID 485270; 330,000 tested, 1.8% active; inhibition, % at 6.6 µM; OX1R-expressing cells, FRET antagonist read-out; O43613; in the data active = inhibition mostly above about 38%, no sharp cut-off; inactive = mostly below about 40%;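 note: 0% = agonist challenge alone and 100% = reference antagonist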
TAAR1 antag: antagonists of human TAAR1; CHO RD-HGA16 TAAR1, Fluo-8 calcium fluorescence, antagonist; AID 624466; 360,000 tested, 1.5% active; inhibition, % at 3 µM;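 active = inhibition above a per-plate cutoff, the mean inhibition of test compounds on that plate plus 3 SD, cut at about 49% in these data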;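 note: 0% = DMSO plus EC80 beta-PEA response and 100% = DMSO alone without agonist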
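Assay system: CHO-derived RD-HGA16 cells stably expressing human TAAR1 plus Gα16. Timing: 140 s kinetic read after compound, 140 s after agonist. Technique: kinetic Fluo-8 calcium fluorescence measurement. Measure: % inhibition of agonist calcium response.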
Starred values were filed as active, the others as inactive.

What do the screens show for `CC(=O)n1c2ccccc2c2nc3ccccc3nc21`?
OX1R antag-1: -28; GPR7 antagonist: -6; CHO parental Ca: -4; OX1R antag-2: 5

Results for O=C(c1ccco1)N1CCN(Cc2cc(=O)c(OCc3ccc([N+](=O)[O-])cc3)co2)CC1 ?
OX1R antag-1: -12; CHO parental Ca: -5; TAAR1 agonist: 0; OX1R antag-2: 39*; TAAR1 antag: -32

Results for CCOC(=O)c1c(C)n(C)c2ccc(OC(=O)c3ccoc3)cc12 ?
OX1R antag-1: -12; GPR7 antagonist: 16*; CHO parental Ca: -7; TAAR1 agonist: 1; OX1R antag-2: 1; TAAR1 antag: -26

Results for O=C(C1=C[C@H](c2csc3ccccc23)C[C@H](OCCCCO)O1)N1CCN(Cc2ccc3c(c2)OCO3)CC1 ?
OX1R antag-1: -23; GPR7 antagonist: 1; CHO parental Ca: -13; TAAR1 agonist: 24; OX1R antag-2: 12; TAAR1 antag: 60*

How did Fc1ccccc1CN1CCCN(C(=S)Nc2cccc(Cl)c2)C1 do in these assays?
OX1R antag-1: 6; GPR7 antagonist: 2; CHO parental Ca: 40*; TAAR1 agonist: 12; OX1R antag-2: 27; TAAR1 antag: 10

How did Cc1noc(C)c1CN1C(=O)c2ccc([N+](=O)[O-])cc2C1=O do in these assays?
OX1R antag-1: -15; GPR7 antagonist: -6; CHO parental Ca: -5; TAAR1 agonist: -1; OX1R antag-2: 53*; TAAR1 antag: 7

What do the screens show for `O=C(/C=C/c1ccccc1)N1CCC(c2ccccc2)C1` (stereo unspecified)?
OX1R antag-1: -18; GPR7 antagonist: -2; CHO parental Ca: -10; TAAR1 agonist: -1; OX1R antag-2: 4; TAAR1 antag: 0

How did O=C(Cc1cccs1)Nc1nnc(CCc2ccccc2)s1 do in these assays?
OX1R antag-1: -23; GPR7 antagonist: 14*; CHO parental Ca: -12; TAAR1 agonist: 10; OX1R antag-2: -1; TAAR1 antag: -9

How did Cc1cccc(-c2nc(CSCC(=O)N3CCN(c4ccccn4)CC3)c(C)o2)c1 do in these assays?
OX1R antag-1: 0; GPR7 antagonist: -1; CHO parental Ca: 14; TAAR1 agonist: 10; OX1R antag-2: 45*; TAAR1 antag: 20

How did O=C1CSc2ccc(C(=O)Nc3cccc(S(=O)(=O)Nc4ccc(Br)cc4)c3)cc2N1 do in these assays?
OX1R antag-1: -3; GPR7 antagonist: 18; CHO parental Ca: 34*; TAAR1 agonist: 5; OX1R antag-2: 15; TAAR1 antag: -1

Results for COc1ccccc1CN1CCNC(=O)C1CC(=O)NCCc1cnccn1 (stereo unspecified) ?
OX1R antag-1: -7; GPR7 antagonist: -9; CHO parental Ca: -2; TAAR1 agonist: 0; OX1R antag-2: 7; TAAR1 antag: -11

How did CC(=O)Nc1ccc(N=Cc2c(O)c(C(=O)Nc3ccccc3)cc3ccccc23)cc1 do in these assays?
OX1R antag-1: 10; GPR7 antagonist: -2; CHO parental Ca: 31*; TAAR1 agonist: 31; OX1R antag-2: 12; TAAR1 antag: 22

What do the screens show for `CCc1ccc(S(=O)(=O)NCCc2csc(-c3ccccc3)n2)s1`?
OX1R antag-1: 45; GPR7 antagonist: 5; CHO parental Ca: -1; TAAR1 agonist: 7; OX1R antag-2: 41*; TAAR1 antag: 34

What do the screens show for `Nc1nc2c(s1)COc1ccccc1-2`?
OX1R antag-1: -11; GPR7 antagonist: -10; CHO parental Ca: -12; TAAR1 agonist: -1; OX1R antag-2: 19; TAAR1 antag: -10

Results for CCOC(=O)c1c(NC(=O)COC(=O)c2nccnc2N)sc2c1CCC2 ?
OX1R antag-1: -22; CHO parental Ca: -10; TAAR1 agonist: 16; OX1R antag-2: 0; TAAR1 antag: 7

What do the screens show for `c1ccc(-c2csc(Nc3cccnc3)n2)nc1`?
OX1R antag-1: 9; GPR7 antagonist: -5; CHO parental Ca: 0; TAAR1 agonist: 8; OX1R antag-2: -1; TAAR1 antag: 19

Results for O=C(CCN1C(=O)/C(=C\c2ccccc2)SC1=S)NNC(=O)c1cccnc1 ?
OX1R antag-1: -18; GPR7 antagonist: 8; CHO parental Ca: -5; TAAR1 agonist: 17; OX1R antag-2: 19; TAAR1 antag: 54*

What do the screens show for `CCCCN1C(=O)c2ccc(C(=O)Nc3ccccc3N3CCOCC3)cc2C1=O`?
OX1R antag-1: -23; GPR7 antagonist: 1; CHO parental Ca: -7; TAAR1 agonist: 2; OX1R antag-2: 22; TAAR1 antag: -17

Results for CCNC(=S)N=Nc1c(O)[nH]c2ccc([N+](=O)[O-])cc12 ?
OX1R antag-1: -1; GPR7 antagonist: -10; CHO parental Ca: 18; TAAR1 agonist: 1; OX1R antag-2: 46*; TAAR1 antag: -9

Results for COc1cc(/C=C/C(=O)O)cc(S(=O)(=O)Nc2ccc3c(c2)CCC3)c1OC ?
OX1R antag-1: -6; GPR7 antagonist: -7; CHO parental Ca: -8; TAAR1 agonist: -1; OX1R antag-2: 4; TAAR1 antag: 15

Results for O=C1c2cccc3c(N4CCCCC4)ccc(c23)C(=O)N1c1ccccn1 ?
OX1R antag-1: 51*; GPR7 antagonist: 4; CHO parental Ca: 31; TAAR1 agonist: 13; OX1R antag-2: 48; TAAR1 antag: 6

How did CC(NC(=O)c1cncc(Br)c1)c1ccc(S(N)(=O)=O)cc1 (stereo unspecified) do in these assays?
OX1R antag-1: -11; GPR7 antagonist: 0; CHO parental Ca: -10; TAAR1 agonist: 8; OX1R antag-2: 8; TAAR1 antag: -8

What do the screens show for `O=C(NCC(c1cccs1)N1CCOCC1)c1ccccc1NS(=O)(=O)c1ccc(Cl)c([N+](=O)[O-])c1` (stereo unspecified)?
OX1R antag-1: -6; GPR7 antagonist: -1; CHO parental Ca: -4; TAAR1 agonist: 9; OX1R antag-2: 45*; TAAR1 antag: -6

Results for COc1ccc(NC(=O)COC(=O)c2cccn2C)cc1S(=O)(=O)N1CCCCC1 ?
OX1R antag-1: -23; CHO parental Ca: -14; TAAR1 agonist: 4; OX1R antag-2: 18; TAAR1 antag: 6

Results for O=C(CCSc1nnc(-c2ccncc2)o1)Nc1ccc(F)cc1 ?
OX1R antag-1: -14; GPR7 antagonist: -10; CHO parental Ca: 2; TAAR1 agonist: 2; OX1R antag-2: 7; TAAR1 antag: 13

Results for C[C@@H]1CN([C@@H](C)CO)C(=O)CCCn2nncc2CO[C@@H]1CN(C)C(=O)Nc1ccc(C(F)(F)F)cc1 ?
TAAR1 agonist: 3; TAAR1 antag: -8

How did Nc1ccc(C(=O)N2CCN(S(=O)(=O)c3ccc(Cl)s3)CC2)cc1[N+](=O)[O-] do in these assays?
OX1R antag-1: -24; CHO parental Ca: 4; TAAR1 agonist: 4; OX1R antag-2: 17; TAAR1 antag: 20

From PubChem
